Results: ChEMBL document CHEMBL3421615, “Synthesis and identification of unprecedented selective inhibitors of CK1ε” (Eur J Med Chem, 2015)

What was measured:
[1] = Antiproliferative activity against human HBL100 cells after 48 hrs incubation by SRB assay; type: functional; conditions: HBL-100, 48 h
Summary of the method: (§1)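 Cells kept in RPMI 1640 with 5% heat-inactivated FCS and 2 mM L-glutamine at 37 °C, 5% CO2. Plated at 10 000 (HBL-100, HeLa, SW1573), 15 000 (T-47D) or 20 000 (WiDr) cells/well. Dosing began day 1, in triplicate, over 1–100 range. DMSO stocks at 400× final top concentration; vehicle control 0.25% DMSO. Exposure 48 h, then TCA fixation 60 min at 4 °C. SRB read-out at 492 nm, background-corrected; GI50 from dose–response.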

HeLa = experiment: Antiproliferative activity against human HeLa cells after 48 hrs incubation by SRB assay; type: functional; summary of the method: as §1
SW1573 = experiment: Antiproliferative activity against human SW1573 cells after 48 hrs incubation by SRB assay; type: functional; conditions: SW1573, 48 h; summary of the method: as §1
T47D = experiment: Antiproliferative activity against human T47D cells after 48 hrs incubation by SRB assay; type: functional; summary of the method: as §1
WiDr = experiment: Antiproliferative activity against human WiDr cells after 48 hrs incubation by SRB assay; type: functional; summary of the method: as §1
[2] = target: Casein kinase I isoform alpha (Homo sapiens) (UniProt P48729); experiment: Inhibition of human Casein kinase 1 alpha 1 assessed as residual activity at 10 uM relative to control
Summary of the method: (§2)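 KINOMEscan active-site-directed competition binding run against a 456-kinase panel (scanMAX), each compound at a single 10 µM concentration. Binding reported as percent of control, with DMSO set to 100%Ctrl and a positive control set to 0%Ctrl. Hit cut-off is 35%Ctrl.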

[3] = target: T1, Casein kinase I isoform alpha-like (Homo sapiens) (UniProt Q8N752); experiment: Inhibition of human Casein kinase 1 alpha 1-like assessed as residual activity at 10 uM relative to control; summary of the method: as §2
T1 sequence (whole entry): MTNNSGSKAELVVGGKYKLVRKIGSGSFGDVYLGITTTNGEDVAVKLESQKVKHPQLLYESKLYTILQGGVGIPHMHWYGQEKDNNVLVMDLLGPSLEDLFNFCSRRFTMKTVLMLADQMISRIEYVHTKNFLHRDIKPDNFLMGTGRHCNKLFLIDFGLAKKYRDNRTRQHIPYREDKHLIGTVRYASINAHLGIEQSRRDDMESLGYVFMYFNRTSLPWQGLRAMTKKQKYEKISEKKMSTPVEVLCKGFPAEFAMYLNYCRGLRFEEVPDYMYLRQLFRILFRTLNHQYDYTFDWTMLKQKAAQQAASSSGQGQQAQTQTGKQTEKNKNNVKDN

[4] = target: Casein kinase I isoform delta (Homo sapiens) (UniProt P48730); experiment: Inhibition of human Casein kinase 1 delta assessed as residual activity at 10 uM relative to control; summary of the method: as §2
[5] = target: Casein kinase I isoform epsilon (Homo sapiens, UniProt P49674); experiment: Inhibition of human Casein kinase 1 epsilon assessed as residual activity at 10 uM relative to control; summary of the method: as §2
[6] = target: Casein kinase I isoform gamma-1 (Homo sapiens) (UniProt Q9HCP0); experiment: Inhibition of human Casein kinase 1 gamma 1 assessed as residual activity at 10 uM relative to control; summary of the method: as §2
[7] = target: Casein kinase I isoform gamma-2 (Homo sapiens) (UniProt P78368); experiment: Inhibition of human Casein kinase 1 gamma 2 assessed as residual activity at 10 uM relative to control; summary of the method: as §2
[8] = target: Casein kinase I isoform gamma-3 (Homo sapiens) (UniProt Q9Y6M4); experiment: Inhibition of human Casein kinase 1 gamma 3 assessed as residual activity at 10 uM relative to control; summary of the method: as §2
[9] = target: Casein kinase II subunit alpha (Homo sapiens) (UniProt P68400); experiment: Inhibition of human Casein kinase 2 alpha 1 polypeptide assessed as residual activity at 10 uM relative to control; summary of the method: as §2
[10] = target: Casein kinase II subunit alpha' (Homo sapiens) (UniProt P19784); experiment: Inhibition of human Casein kinase 2 alpha prime polypeptide assessed as residual activity at 10 uM relative to control; summary of the method: as §2
Casein kinase II subunit alpha' (Homo sapiens), sequence (P19784 whole entry, looked up): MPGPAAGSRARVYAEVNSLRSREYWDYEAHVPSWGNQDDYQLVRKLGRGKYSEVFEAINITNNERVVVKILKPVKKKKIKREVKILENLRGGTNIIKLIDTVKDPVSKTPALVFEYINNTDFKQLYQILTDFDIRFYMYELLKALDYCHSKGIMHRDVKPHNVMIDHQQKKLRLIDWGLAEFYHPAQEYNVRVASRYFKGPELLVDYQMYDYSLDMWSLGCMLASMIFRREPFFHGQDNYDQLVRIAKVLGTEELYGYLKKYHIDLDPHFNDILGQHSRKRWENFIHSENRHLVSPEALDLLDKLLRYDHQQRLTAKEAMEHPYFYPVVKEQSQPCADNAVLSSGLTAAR

Casein kinase I isoform gamma-3 (Homo sapiens), sequence (Q9Y6M4 whole entry, looked up, canonical isoform): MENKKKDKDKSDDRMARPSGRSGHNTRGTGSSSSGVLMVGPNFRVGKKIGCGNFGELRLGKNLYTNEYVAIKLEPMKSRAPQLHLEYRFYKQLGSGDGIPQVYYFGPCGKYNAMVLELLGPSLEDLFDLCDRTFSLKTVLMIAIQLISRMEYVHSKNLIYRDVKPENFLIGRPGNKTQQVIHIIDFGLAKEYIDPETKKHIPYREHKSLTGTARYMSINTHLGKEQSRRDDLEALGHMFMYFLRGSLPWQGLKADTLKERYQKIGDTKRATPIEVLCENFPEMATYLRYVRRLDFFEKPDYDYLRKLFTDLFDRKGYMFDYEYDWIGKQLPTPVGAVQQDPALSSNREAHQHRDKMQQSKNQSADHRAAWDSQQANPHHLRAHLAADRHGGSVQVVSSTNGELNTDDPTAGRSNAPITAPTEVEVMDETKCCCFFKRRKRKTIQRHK
Casein kinase I isoform epsilon, sequence (P49674 whole entry, looked up, canonical isoform): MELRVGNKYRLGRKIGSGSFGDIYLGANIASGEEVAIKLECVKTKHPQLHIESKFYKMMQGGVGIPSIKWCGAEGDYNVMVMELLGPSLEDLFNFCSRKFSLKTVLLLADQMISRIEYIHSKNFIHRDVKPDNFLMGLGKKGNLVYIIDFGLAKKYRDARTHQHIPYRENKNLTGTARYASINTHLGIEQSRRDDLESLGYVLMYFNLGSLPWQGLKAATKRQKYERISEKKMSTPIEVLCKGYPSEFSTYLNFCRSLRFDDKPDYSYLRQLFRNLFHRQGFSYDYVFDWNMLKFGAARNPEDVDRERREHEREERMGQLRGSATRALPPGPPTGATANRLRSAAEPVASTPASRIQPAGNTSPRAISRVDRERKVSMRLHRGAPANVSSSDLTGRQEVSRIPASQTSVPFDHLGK
Casein kinase II subunit alpha (Homo sapiens), sequence (P68400 whole entry, looked up): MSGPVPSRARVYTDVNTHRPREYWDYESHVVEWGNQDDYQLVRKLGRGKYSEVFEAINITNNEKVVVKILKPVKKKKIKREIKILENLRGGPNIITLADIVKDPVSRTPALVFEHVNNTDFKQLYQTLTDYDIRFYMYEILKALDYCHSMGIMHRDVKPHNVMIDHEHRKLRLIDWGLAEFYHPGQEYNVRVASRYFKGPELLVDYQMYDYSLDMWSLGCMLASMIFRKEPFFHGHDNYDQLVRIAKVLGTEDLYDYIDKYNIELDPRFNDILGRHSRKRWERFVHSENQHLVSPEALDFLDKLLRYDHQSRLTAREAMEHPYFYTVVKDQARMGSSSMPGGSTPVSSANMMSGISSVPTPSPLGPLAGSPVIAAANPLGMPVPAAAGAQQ
Casein kinase I isoform alpha (Homo sapiens), sequence (P48729 2-337 limits assumed): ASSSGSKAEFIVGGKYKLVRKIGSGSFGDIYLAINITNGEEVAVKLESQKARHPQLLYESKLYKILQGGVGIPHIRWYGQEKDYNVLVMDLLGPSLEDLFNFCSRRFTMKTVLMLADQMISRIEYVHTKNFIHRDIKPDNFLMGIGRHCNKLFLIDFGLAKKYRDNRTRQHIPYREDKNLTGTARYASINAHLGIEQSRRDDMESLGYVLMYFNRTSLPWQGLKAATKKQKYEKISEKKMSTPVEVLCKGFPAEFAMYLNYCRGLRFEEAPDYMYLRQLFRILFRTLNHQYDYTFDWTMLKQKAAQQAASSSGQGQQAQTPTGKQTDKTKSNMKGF
Casein kinase I isoform gamma-2 (Homo sapiens), sequence (P78368 whole entry, looked up, canonical isoform): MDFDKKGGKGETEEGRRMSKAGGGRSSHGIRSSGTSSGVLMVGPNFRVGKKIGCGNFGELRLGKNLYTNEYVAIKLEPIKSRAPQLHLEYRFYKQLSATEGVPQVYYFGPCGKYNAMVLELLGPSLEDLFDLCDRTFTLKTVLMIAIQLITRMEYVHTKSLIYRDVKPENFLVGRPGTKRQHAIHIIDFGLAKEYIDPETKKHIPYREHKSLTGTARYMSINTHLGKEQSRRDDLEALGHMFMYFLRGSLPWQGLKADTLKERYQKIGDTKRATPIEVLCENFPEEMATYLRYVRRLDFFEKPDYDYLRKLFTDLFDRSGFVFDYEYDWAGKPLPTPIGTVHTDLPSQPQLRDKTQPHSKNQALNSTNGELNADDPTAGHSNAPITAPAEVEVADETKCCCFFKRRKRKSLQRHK
Casein kinase I isoform gamma-1 (Homo sapiens), sequence (Q9HCP0 whole entry, looked up, canonical isoform): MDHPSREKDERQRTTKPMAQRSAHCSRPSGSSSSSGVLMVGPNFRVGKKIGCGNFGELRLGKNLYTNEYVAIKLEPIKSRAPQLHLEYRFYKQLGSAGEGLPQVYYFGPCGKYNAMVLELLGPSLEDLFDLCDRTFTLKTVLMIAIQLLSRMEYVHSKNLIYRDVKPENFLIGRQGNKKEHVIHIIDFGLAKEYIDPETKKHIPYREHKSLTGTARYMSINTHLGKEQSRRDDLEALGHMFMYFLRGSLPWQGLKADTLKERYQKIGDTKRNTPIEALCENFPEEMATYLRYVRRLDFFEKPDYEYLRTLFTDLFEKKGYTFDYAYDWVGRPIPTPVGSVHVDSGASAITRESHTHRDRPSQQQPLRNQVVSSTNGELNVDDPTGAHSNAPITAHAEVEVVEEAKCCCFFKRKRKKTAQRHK
Casein kinase I isoform delta (Homo sapiens), sequence (P48730 whole entry, looked up, canonical isoform): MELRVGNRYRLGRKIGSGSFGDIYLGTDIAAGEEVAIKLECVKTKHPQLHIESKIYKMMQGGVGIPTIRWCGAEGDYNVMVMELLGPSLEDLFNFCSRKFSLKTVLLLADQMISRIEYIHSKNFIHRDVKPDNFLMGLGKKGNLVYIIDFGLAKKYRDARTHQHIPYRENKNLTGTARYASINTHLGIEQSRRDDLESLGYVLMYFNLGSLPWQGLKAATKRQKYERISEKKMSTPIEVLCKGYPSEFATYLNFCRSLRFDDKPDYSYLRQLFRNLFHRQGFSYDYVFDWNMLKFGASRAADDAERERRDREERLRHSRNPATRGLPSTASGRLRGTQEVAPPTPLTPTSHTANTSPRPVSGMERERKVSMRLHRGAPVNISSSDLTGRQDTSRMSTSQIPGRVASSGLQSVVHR

SMILES	GI50 [1] [µM]	GI50 (HeLa) [µM]	GI50 (SW1573) [µM]	GI50 (T47D) [µM]	GI50 (WiDr) [µM]	Activity [2] [%]	Activity [3] [%]	Activity [4] [%]	Activity [5] [%]	Activity [6] [%]	Activity [7] [%]	Activity [8] [%]	Activity [9] [%]	Activity [10] [%]
COc1cc([C@@H]2c3cc4c(cc3[C@@H](O[C@@H]3O[C@@H]5CO[C@@H](C)O[C@H]5[C@H](O)[C@H]3O)[C@H]3COC(=O)[C@H]23)OCO4)cc(OC)c1O [ETOPOSIDE]	1.9	2	3	15	26	–	–	–	–	–	–	–	–	–
CCCCCCCCCCCCCCC[C@@H](O)[C@@H](N)C(C)CC (single isomer, unassigned)	2.4	20	3.4	17	13	–	–	–	–	–	–	–	–	–
CCCCCCCCC[C@@H](O)[C@@H](N)C(C)CC (single isomer, unassigned)	13	20	13	14	2.3	–	–	–	–	–	–	–	–	–
CCCCCCCCC[C@@H](O)[C@@H](N)[C@@H](C)O	13	17	17	16	14	–	–	–	–	–	–	–	–	–
CCCCCCCCCCCCCCC[C@@H](O)[C@@H](N)C(C)C	4.9	21	7.2	18	20	–	–	–	–	–	–	–	–	–
CCCCCCCCC[C@@H](O)[C@@H](N)CC(C)C	14	21	14	11	5.9	–	–	–	–	–	–	–	–	–
CCCCCCCCCCCCCCC[C@@H](O)[C@@H](N)CC(C)C	2.4	19	2.8	15	4.9	93	91	89	48	98	94	93	84	100
CCCCCCCCC[C@@H](O)[C@@H](N)Cc1ccccc1	14	18	16	17	12	95	88	93	27	100	96	71	70	100
CCCCCCCCCCCCCCC[C@@H](O)[C@@H](N)[C@@H](C)O	21	19	17	19	18	100	100	90	43	100	87	82	71	100
CCCCCCCCC[C@@H](O)[C@@H](N)Cc1ccc(O)cc1	14	20	18	17	12	–	–	–	–	–	–	–	–	–
CCCCCCCCCCCCCCC[C@@H](O)[C@@H](N)Cc1ccccc1	2.9	1.3	2.1	1.8	2.3	–	–	–	–	–	–	–	–	–
CCCCCCCCC[C@@H](O)[C@@H](N)C(C)C	14	20	17	17	11	–	–	–	–	–	–	–	–	–
CCCCCCCCCCCCCCC[C@@H](O)[C@@H](N)CO [DIHYDROSPINGOSINE]	25	15	4.5	22	19	–	–	–	–	–	–	–	–	–
CCCCCCCCC[C@@H](O)[C@H](C)N	6.6	9.2	9.5	12	17	–	–	–	–	–	–	–	–	–
CCCCCCCCCCCCCCC[C@@H](O)[C@H](C)N	2.3	2.6	1.3	0.9	0.7	100	100	100	60	98	100	100	87	98
